Bounds are passed on as bounds.

The record followed here is ChEMBL document CHEMBL1134779, “Synthesis and characterization of the antitumor activities of analogues of meridine, a marine pyridoacridine alkaloid” (J Med Chem, 2001).

One assay deals with LoVo. Briefly: In vitro inhibition of LoVo (human colon cancer) cell growth. The assay is classed as functional, cell-based. An outline of the steps: (§1)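 Human cancer lines from ATCC, grown at 37 °C in sealed dishes in Eagle's MEM with 5% FCS. Cells were seeded at 40000 cells/mL and plated for 24 h before drug exposure. Six concentrations from 10^-5 to 10^-10 M were tested. Growth was read by MTT reduction to formazan at 570 nm (reference 630 nm), in sextuplicate. IC50 is the concentration giving 50% growth reduction versus control.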

For the next assay, the system named is PC-3. Nature of the assay: In vitro inhibition of PC-3 (human prostate cancer) cell growth. The assay is classed as functional, cell-based. The gist of the method:
as §1

The test system of another assay is SW1088 (human). Nature of the assay: In vitro inhibition of SW1088 (human astrocytoma) cell growth.
The next assay concerns U-87 MG. Nature of the assay: In vitro inhibition of U-87 MG (human glioblastoma) cell growth. The assay is classed as functional, cell-based, U-87MG ATCC. An outline of the steps:
as §1

The test system of a further assay is T47D. Nature of the assay: In vitro inhibition of T-47D (human breast cancer) cell growth. The assay is classed as functional, cell-based. The gist of the method: as §1
Assay [1] is described as follows: In vitro inhibition of T24 (human bladder cancer) cell growth. The assay is classed as functional, cell-based. To be noted: T-24. An outline of the steps:
as §1

The next assay relates to U373 MG. Briefly: In vitro inhibition of U-373 MG (human glioblastoma) cell growth. The assay is classed as functional, cell-based, U-373MG ATCC. The gist of the method:
as §1

The next assay relates to A549. Briefly: In vitro inhibition of A549 (human lung cancer) cell growth. The assay is classed as functional, cell-based. An outline of the steps:
as §1

Another assay has as its system MCF7. Briefly: In vitro inhibition of MCF-7 (human breast cancer) cell growth. The assay is classed as functional, cell-based. The gist of the method:
as §1

For another assay, the system named is J82. Briefly: In vitro inhibition of J82 (human bladder cancer) cell growth. The assay is classed as functional, cell-based. The gist of the method:
as §1

A further assay has as its system HCT-15. Nature of the assay: In vitro inhibition of HCT-15 (human colon cancer) cell growth. The assay is classed as functional, cell-based. An outline of the steps:
as §1

In the next assay the test system is A-427. Briefly: In vitro inhibition of A-427 (human lung cancer) cell growth. The assay is classed as functional, cell-based. The gist of the method:
as §1

A word on the IC50: it is the concentration that inhibits the measured activity by half. A lower IC50 goes with greater potency in that assay. `O=C1c2nccc([N+](=O)[O-])c2-c2nc3ccccc3c3ccnc1c23`: the IC50 in the assay with LoVo is 90 nM; with PC-3, 4200 nM; with SW1088 (human), 5500 nM; with U-87 MG, 70 nM; in the assay on T47D, 600 nM; in assay [1], 700 nM. Besides, the IC50 in the assay with U373 MG came to 90 nM; with A549, 800 nM; with MCF7 it was 70 nM; in the assay on J82, 500 nM; in the assay on HCT-15, 600 nM; in the assay with A-427, 2400 nM.

For `O=C1c2nccc(-c3ccccc3NC(=O)C(F)(F)F)c2C(=O)c2c([N+](=O)[O-])ccnc21`, the IC50 turned out to be 900 nM in the assay on LoVo; 600 nM with PC-3; 6000 nM in the assay on SW1088 (human); 4700 nM in the assay on U-87 MG; 4300 nM with T47D; 5400 nM in assay [1]. For the same compound, the IC50 was found to be 900 nM in the assay on U373 MG; 900 nM in the assay on A549; 700 nM with MCF7; 3900 nM with J82; 600 nM in the assay on HCT-15; 4500 nM with A-427.

For `O=C1c2nccc(Cl)c2-c2nc3ccccc3c3ccnc1c23`, the IC50 with LoVo amounted to 50 nM; with PC-3, 500 nM; with SW1088 (human), 4300 nM; in the assay on U-87 MG, 20 nM; with T47D it was 2700 nM; in assay [1], 90 nM. The IC50 with U373 MG is 100 nM; in the assay on A549, 7 nM; with MCF7, 80 nM; with J82 it was 90 nM; with HCT-15 it was 100 nM; with A-427 it was 900 nM.

On to `O=C1c2nccc(O)c2C(=O)c2c(-c3ccccc3[N+](=O)[O-])ccnc21`, for which the IC50 in the assay with LoVo was determined as 2900 nM; with PC-3 it was 7300 nM; with SW1088 (human), 2900 nM; in the assay with U-87 MG, 800 nM; in the assay with T47D it was 4500 nM; in assay [1] it was 2300 nM. Moreover, the IC50 turned out to be 4000 nM in the assay with U373 MG; 2300 nM in the assay on A549; 3900 nM in the assay with MCF7; 5300 nM in the assay with J82; 3500 nM with HCT-15; 1200 nM in the assay on A-427.

For `O=C1c2nccc(Cl)c2C(=O)c2c(-c3ccccc3[N+](=O)[O-])ccnc21`, the IC50 was found to be 3900 nM in the assay with LoVo; 5000 nM in the assay on PC-3; 5400 nM in the assay on SW1088 (human); 2000 nM in the assay on U-87 MG; 800 nM in the assay on T47D; 5500 nM in assay [1]. Moreover, the IC50 with U373 MG came out at 4800 nM; with A549, 900 nM; with MCF7, 1800 nM; with J82, 500 nM; in the assay with HCT-15, 2800 nM; in the assay with A-427 it was 3500 nM.

With `Nc1ccnc2c1-c1nc3ccccc3c3ccnc(c13)C2=O`, the IC50 was found to be 90 nM with LoVo; 500 nM in the assay with PC-3; 80 nM in the assay on SW1088 (human); 70 nM with U-87 MG; 600 nM with T47D; 70 nM in assay [1]. Moreover, the IC50 with U373 MG was 100 nM; in the assay with A549, 80 nM; in the assay with MCF7, 90 nM; with J82, 700 nM; in the assay with HCT-15, 300 nM; in the assay on A-427, 60 nM.

`O=C1c2nccc(Cl)c2C(=O)c2c(-c3ccccc3NC(=O)C(F)(F)F)ccnc21`: the IC50 amounted to 60 nM in the assay with LoVo; 900 nM with PC-3; 3800 nM in the assay on SW1088 (human); 50 nM in the assay with U-87 MG; 2100 nM in the assay on T47D; 200 nM in [1]. For the same compound, the IC50 is 90 nM in the assay with U373 MG; 70 nM in the assay on A549; 60 nM with MCF7; 3300 nM in the assay with J82; 10 nM with HCT-15; 600 nM with A-427.

Take `Nc1ccnc2c1C(=O)c1c(-c3ccccc3NC(=O)C(F)(F)F)ccnc1C2=O`: the IC50 with LoVo was determined as 700 nM; in the assay on PC-3, 600 nM; in the assay on SW1088 (human), 800 nM; in the assay on U-87 MG it was 300 nM; in the assay with T47D, 1200 nM; in assay [1], 700 nM. The IC50 was determined as 900 nM in the assay on U373 MG; 600 nM in the assay with A549; 800 nM with MCF7; 2700 nM in the assay on J82; 600 nM in the assay with HCT-15; 500 nM in the assay on A-427.

On to `O=C1c2ncccc2C(=O)c2c(-c3ccccc3NC(=O)C(F)(F)F)ccnc21`, for which the IC50 in the assay on LoVo worked out at 7 nM; in the assay with PC-3, 60 nM; with SW1088 (human), 60 nM; in the assay on U-87 MG it was 0.9 nM; with T47D, 50 nM; in assay [1], 200 nM. Further, the IC50 in the assay with U373 MG stood at 5 nM; in the assay on A549, 6 nM; with MCF7 it was 6 nM; with J82, 60 nM; with HCT-15 it was 8 nM; in the assay with A-427, 30 nM.

For `O=C1c2nccc(O)c2-c2nc3ccccc3c3ccnc1c23` [MERIDINE], the IC50 in the assay on LoVo was 70 nM; with PC-3 it was 500 nM; in the assay on SW1088 (human), 2000 nM; with U-87 MG it was 100 nM; in the assay on T47D, 70 nM; in [1], 50 nM. Further, the IC50 with U373 MG was determined as 100 nM; in the assay on A549, 80 nM; in the assay on MCF7, 90 nM; with J82, 8200 nM; in the assay on HCT-15, 200 nM; with A-427, 200 nM.

Consider `COc1ccnc2c1-c1nc3ccccc3c3ccnc(c13)C2=O`, for which the IC50 was 0.3 nM in the assay with LoVo; 60 nM in the assay with PC-3; 60 nM in the assay with SW1088 (human); under 0.1 nM in the assay on U-87 MG; 30 nM in the assay on T47D; 6 nM in [1]. Also, the IC50 was under 0.1 nM in the assay with U373 MG; 0.3 nM in the assay on A549; under 0.1 nM in the assay on MCF7; 0.9 nM in the assay on J82; 2 nM in the assay with HCT-15; 5 nM in the assay with A-427.

For `CN(C)c1ccnc2c1C(=O)c1c(-c3ccccc3NC(=O)C(F)(F)F)ccnc1C2=O`, the IC50 with LoVo came out at 100 nM; in the assay with PC-3, 600 nM; in the assay on SW1088 (human) it was 400 nM; with U-87 MG, 60 nM; in the assay with T47D, 700 nM; in assay [1], 300 nM. The IC50 in the assay on U373 MG was determined as 300 nM; in the assay with A549, 60 nM; in the assay on MCF7 it was 100 nM; in the assay with J82, 2000 nM; with HCT-15 it was 200 nM; in the assay with A-427, 70 nM.

For the compound `O=C1c2nc(O)ccc2C(=O)c2c(-c3ccccc3NC(=O)C(F)(F)F)ccnc21`, the IC50 in the assay with LoVo was 40 nM; in the assay with PC-3 it was 900 nM; in the assay with SW1088 (human), 60 nM; in the assay on U-87 MG it was 40 nM; with T47D it was 200 nM; in assay [1], 50 nM. In addition, the IC50 in the assay on U373 MG came out at 40 nM; with A549, 50 nM; in the assay with MCF7 it was 30 nM; in the assay with J82, 2100 nM; in the assay with HCT-15, 60 nM; in the assay with A-427, 40 nM.

Turning to `COc1ccnc2c1C(=O)c1c(-c3ccccc3[N+](=O)[O-])ccnc1C2=O`, the IC50 in the assay with LoVo worked out at 50 nM; with PC-3, 3100 nM; in the assay on SW1088 (human) it was 3900 nM; in the assay on U-87 MG it was 9 nM; in the assay with T47D, 5100 nM; in [1], 20 nM. Further, the IC50 was 30 nM in the assay on U373 MG; 20 nM with A549; 50 nM in the assay with MCF7; 400 nM with J82; 90 nM in the assay on HCT-15; 700 nM in the assay on A-427.

As for `O=C1c2nccc(Br)c2-c2nc3ccccc3c3ccnc1c23`, the IC50 in the assay with LoVo was found to be 800 nM; in the assay with PC-3, 4900 nM; in the assay on SW1088 (human), 3000 nM; with U-87 MG it was 700 nM; in the assay on T47D it was 4400 nM; in [1], 700 nM. Besides, the IC50 came to 900 nM in the assay with U373 MG; 3300 nM in the assay with A549; 1100 nM with MCF7; 9000 nM with J82; 3600 nM with HCT-15; 700 nM in the assay with A-427.

For the compound `Nc1ccnc2c1C(=O)c1c(-c3ccccc3[N+](=O)[O-])ccnc1C2=O`, the IC50 came out at 5700 nM with LoVo; 5100 nM in the assay on PC-3; 4800 nM in the assay on SW1088 (human); 2700 nM with U-87 MG; 5500 nM in the assay with T47D; 3600 nM in [1]. Further, the IC50 amounted to 3100 nM in the assay on U373 MG; 600 nM in the assay with A549; 3100 nM in the assay with MCF7; 3000 nM in the assay on J82; 500 nM in the assay on HCT-15; 5500 nM with A-427.

As to `COc1ccnc2c1C(=O)c1c(-c3ccccc3NC(=O)C(F)(F)F)ccnc1C2=O`, the concentration for half-maximal inhibition (IC50) with LoVo was 0.1 nM; with PC-3, 50 nM; with SW1088 (human) it was 50 nM; in the assay on U-87 MG it was under 0.1 nM; with T47D, 30 nM; in assay [1], 7 nM. Also, the IC50 in the assay with U373 MG was under 0.1 nM; in the assay on A549 it was under 0.1 nM; in the assay on MCF7, 0.3 nM; in the assay on J82, 0.9 nM; with HCT-15 it was 2 nM; with A-427 it was 50 nM.
